# Compound activity (PubChem)
# Hits are enriched below; roughly 3.1% of the tested compounds scored in any of these assays.
# CSC inhib: cancer stem cell viability inhibitors, primary screen, luminescence; cancer stem cell-like cells viability; inhibition, % at 7.5 µM; actives 1.1% (n = 300,000); in the data active means inhibition above about 75%; inconclusive means no clear call, values can overlap the other calls; tested in HMLE shEcad cells
# Calb FLC: C. albicans growth inhibition with fluconazole, primary screen, CaCi-2 strain, Alamar Blue fluorescence; growth inhibition, % (test concentration not listed); C. albicans CaCi-2 (fluconazole-resistant clinical isolate) + fluconazole, 48 h; actives 0.57% (n = 300,000);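 active means growth inhibition above about 58% in most replicates, limit read from the data, passing the limit was not always enough; inconclusive means exactly half the replicates above a set limit; inactive means most replicates below a set limit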;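 further: all wells also contain fluconazole at 8 µg/ml as a sub-toxic cotreatment; 0% = median of DMSO wells and 100% = median of geldanamycin control wells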
# Beta cell apopt: inhibitors of cytokine-induced beta cell apoptosis, primary screen, luminescence; actives 0.8% (n = 300,000); AID 435005, 2010; INS-1E cytokine-induced death, ATP luminescence, 48 h; percent of positive-control rescue, neutral wells zero; protection from apoptosis, % (concentration not given with the values);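 active means Every replicate reaches about 75%, or at least half do and their mean reaches it too, limit read from the data; inconclusive means At least half of replicates reach the limit but their mean does not; inactive means Under half of replicates reach the limit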;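 further: 0% = cytokine-treated negative control wells and 100% = positive control rescue; higher means more ATP so stronger rescue from cytokine killing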
# T cruzi repl: inhibitors of intracellular T. cruzi growth, primary screen, luminescence, NIH3T3 host cells. T. cruzi beta-gal in NIH3T3, 90 h. inhibition, % (concentration not given with the values). actives 1.4% (n = 300,000). AID 1885, 2009;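 active means mean inhibition across valid replicates above about 55%, limit read from the data; inconclusive means mean below that limit but half or more replicates reach it; inactive means mean below it, under half of replicates reach it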;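 further: signal also drops with host cell toxicity which is not excluded here; 0% = plate median of DMSO wells and 100% = zero luminescence signal; higher percent means less beta-gal luminescence so fewer parasites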
#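 System: mouse NIH/3T3 fibroblasts infected with β-gal-expressing T. cruzi Tulahuen C4 / Input: NIH/3T3 cells, 5,000 per well / Buffer or medium: Low-serum DMEM with 2% FBS / Probe or stimulus: 5000 reporter trypomastigotes per well / Schedule: ≥90 h infection period, 3 h prior cell attachment / Measured by: GalScreen luminescence, 60 min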
# HIF act: HIF pathway transcriptional activators, primary screen, cell-based, U2OS HRE-luciferase, luminescence. U2OS HRE-luciferase reporter; normalized: DMSO 0%, desferrioxamine 100%. activation, % at 7.5 µM (by protocol). actives 0.32% (n = 300,000);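 active means mean activation of at least 10% of the iron chelator positive control signal, with at least half of replicates also reaching 10%; inconclusive means mean and replicate majority disagree about reaching 10%; inactive means mean and most replicates under 10%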
# PolyA inh: polyadenylation inhibitors in yeast reporter cells, primary screen, luminescence, S. cerevisiae; S. cerevisiae SKY197-pL101 polyadenylation reporter, beta-gal luminescence; efflux-impaired pdr1/pdr3 knockout yeast; score 100 = 6 SD above DMSO; activity score, % at 12 µM; actives 0.02% (n = 300,000);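 active means lowest replicate activity score at least 50, where 100 means six control SD above control mean; inconclusive means lowest score under 50 but half or more replicates reach 50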;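 further: yeast exposed to compound for 9 h at 30 °C; higher score means more reporter readthrough which indicates perturbed polyadenylation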
# An asterisk follows results filed as active; ? = inconclusive; · = no result shown.
SMILES,CSC inhib,Calb FLC,Beta cell apopt,T cruzi repl,HIF act,PolyA inh
CCc1cccc(CC)c1NC(=O)CO/N=C(\C)c1cccs1,-8,-30,-4,-3,-1,-6
O=C(COC(=O)/C=C/c1cccc(F)c1)NC(=O)NCc1ccccc1,-19,·,-2,·,·,·
CCO[C@H]1OC(C(=O)N2CCN(Cc3ccccc3)CC2)=C[C@@H](C2CCCCC2)[C@@H]1CCCO,36,-7,1,28,1,1
Brc1ccc(-c2nnc3sc(CN4CCC5(CC4)OCCO5)cn23)cc1,16,-15,1,-18,0,8
CCCNC(=O)c1ccc2c(=O)c(O)c(-c3ccsc3)[nH]c2c1,6,71,8,-21,4,-8
COc1ccc(CC(=O)OCC(=O)NC2CCCCC2)cc1OC,·,·,-14,·,·,·
Oc1c(Cl)cc(CN2CCCCC2)c2cccnc12,87*,-8,111*,53,4,-1
COc1ccccc1OC(=O)CCN1c2ccccc2Sc2ccccc21,9,0,6,1,-1,-3
Cc1ccc(NC2=C/C(=N/S(=O)(=O)c3cccs3)c3ccccc3C2=O)cc1C,20,0,80*,-44,1,9
CNC(=O)c1c(NC(=O)c2ccc(S(=O)(=O)N3CCCc4ccccc43)cc2)sc2c1CCN(C)C2,76*,-6,1,50,0,17
O=[N+]([O-])c1cccc(N/N=C/c2cc([N+](=O)[O-])ccc2O)c1,1,-53,·,10,1,-16
Cc1ccc(NC2=C(N3CCCCC3)C(=O)c3ccccc3C2=O)cc1,-1,24,76*,66*,1,23
COc1ccc(CCNC(=O)c2c(O)c3ccccc3n(C)c2=O)cc1,-13,96*,-6,1,0,25
O=C(CN1C(=O)S/C(=C\C=C\c2ccccc2)C1=O)Nc1ccc(O)cc1,79*,-1,16,-15,3,6
Cc1cccc(Nc2nc(NCCCN3CCOCC3)nc(N)c2[N+](=O)[O-])c1,6,10,-6,-10,0,15
CCC(C)Sc1ccc([C@@H]2[C@@H]3C(=O)N(CC)C(=O)[C@@H]3[C@]3(C(=O)OC)CCCCN23)cc1 (stereo partly drawn),·,·,0,·,·,·
Cc1ccc2ccc3ccc(C)nc3c2n1,8,·,78*,47,1,-6
COc1ccc(/C=N/NC(=O)c2cc(C34CC5CC(CC(C5)C3)C4)[nH]n2)cc1OC,53,51,5,1,0,0
CC(C)CC(=O)NC(NC(=S)Nc1sc2c(c1C#N)CCCC2)C(Cl)(Cl)Cl (stereo not drawn),80*,?,21,8,0,-3
Cc1cccc(NC(=O)CS(=O)CC(=O)Nc2cnc3ccccc3c2)c1C (stereo not drawn),-8,7,·,12,-1,7
O=C(N/N=C/c1ccc[nH]1)c1ccccc1OCc1ccc(F)cc1,-6,2,-6,4,0,7
C/C(=N\NC(=O)c1c(C)nc2ccccn12)c1ccc(O)cc1O,4,4,88*,51,13*,5
O=c1[nH]c(SCc2ccccc2Cl)nc2c1CCC2,-12,31,-1,2,0,-2
CCc1cccc(CN2CCC(CNC(=O)Nc3ccc(Cl)cc3)CC2)c1,4,2,5,57*,0,9
Cc1ccc(Nc2nc(-c3cccnc3)cs2)cc1Cl,13,9,0,59*,6,-39
SMILES,CSC inhib,Calb FLC,Beta cell apopt,T cruzi repl,HIF act,PolyA inh
Fc1cccc(C[n+]2csc3ccccc32)c1,·,13,8,55*,1,-16
Cc1ccc(C(=O)N(CCCN(C)C)c2nc3ccc(Cl)cc3s2)cc1C,7,-11,-2,70*,1,4
O=C(CSc1nc2nc(-c3cccs3)cc(C(F)(F)F)c2c(=O)[nH]1)Nc1c(F)c(F)c(F)c(F)c1F,88*,23,14,-8,0,-1
Cc1ccn(-c2ccc(NC(=O)c3cccs3)cc2)n1,53,0,4,-4,3,-10
Cc1cc(/C=N/n2cnnc2)c(C)n1-c1ccc(OCc2ccc(Cl)cc2Cl)cc1,103*,33,113*,44,-3,1
O=[N+]([O-])c1ccc(Sc2nccn2Cc2ccccc2)c([N+](=O)[O-])c1,46,1,-1,65*,1,-13
CC(Nc1ncnc2ccccc12)c1ccccc1 (stereo not drawn),22,76*,96*,10,2,-2
C=CCOc1ccc(/C=N\NC(N)=S)cc1,0,-4,-1,64*,0,-22
Cc1ccc(S(=O)(=O)NCc2ccc3c(c2)cc(C)n3C)cc1,-7,-2,4,64*,0,-18
C=CCn1c(SCc2c(C)noc2C)nc2sc3c(c2c1=O)CCCC3,48,13,21,1,0,-18
COc1ccccc1-c1cn[nH]c1-c1ccc(OCc2ccccc2F)cc1O,93*,-5,8,13,0,0
CN(C)c1nc(NC(C)(C)C)nc(NC(C)(C)C)n1,4,-15,36,59*,-1,-21
CC(C)OCCCNC(=O)CNC(=O)c1ccc(Cl)c(Cl)c1,-9,-7,0,2,0,-3
Cc1ccc(NC(=O)/C=C/c2ccco2)cc1S(=O)(=O)N1CCCCCC1,7,-4,1,46,0,-11
Cc1cn(-c2cc(NC(=O)c3ccc(C)c(NC(=O)c4cccc(-c5cn[nH]c(=O)c5)c4)c3)cc(C(F)(F)F)c2)cn1,-4,34,5,0,-1,1
COc1ccc(C2CC(c3c(O)cc(C)oc3=O)=NCCS2)c(OC)c1 (stereo not drawn),80*,·,·,·,·,·
CCOc1ccc2[nH]c3nc(SCC(=O)NCC4CCCO4)nnc3c2c1 (stereo not drawn),-8,-2,3,1,-1,-9
Cc1ccc(S(=O)(=O)N2CCCCC2)cc1NC(=O)Nc1ccc(Cl)cc1Cl,9,·,9,55*,0,·
O=C(NCc1ccco1)C(c1ccncc1)N(C(=O)Cn1nnc2ccccc21)c1ccccc1F (stereo not drawn),-3,1,-6,4,0,9
COc1ccc(CCC(=O)NCC23CC4CC(CC(C4)C2)C3)cc1,-21,5,0,14,-4,-1
Cc1ccc(S(=O)(=O)NCc2ccncc2)cc1,-7,37,53,-46,0,25
